High-throughput results deposited in PubChem by several laboratories.
KCC2 mod: KCC2 cotransporter modulators, thallium flux, primary screen, cell-based, HEK293 KCC2, FluoZin-2 fluorescence, MLSMR | Solute carrier family 12 member 5 (Homo sapiens), Q9H2X9 | KCC2 cells, thallium flux FluoZin-2 fluorescence | B-score of Tl+ flux slope (higher = more flux/activation; lower = inhibition) at 10 µM | 2.2% of 190,000 active;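 active = thallium flux slope and its plate-corrected score both differing from the plate sample mean at a set confidence after two filtering rounds, in either direction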;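 also: slope of fluorescence scaled to starting intensity during 10 to 20 s after thallium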
PKD1 kinase inh: inhibitors of human PKD1 kinase, biochemical, fluorescence polarization; 0.056% of 200,000 active; PKD1 kinase fluorescence polarization assay; Serine/threonine-protein kinase D1 (Homo sapiens), Q15139; inhibition, % (concentration not given with the values); in the data active = inhibition above about 50%
ROMK mod: ROMK potassium channel modulators, primary screen, cell-based, thallium flux, MLSMR library; ATP-sensitive inward rectifier potassium channel 1 (Homo sapiens), P48048; Tet-inducible ROMK, thallium flux fluorescence; actives lie on both sides; B-score at 10 µM; 2% of 130,000 active; AID 1918, 2009;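 active = signal ratio slope over the read window, or its plate-corrected B-score, at least 3 SD from the plate mean, either direction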;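 also: B-score of the F/F0 ratio slope over 7 to 12 s after thallium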
Target sequence (P48048 whole entry, looked up): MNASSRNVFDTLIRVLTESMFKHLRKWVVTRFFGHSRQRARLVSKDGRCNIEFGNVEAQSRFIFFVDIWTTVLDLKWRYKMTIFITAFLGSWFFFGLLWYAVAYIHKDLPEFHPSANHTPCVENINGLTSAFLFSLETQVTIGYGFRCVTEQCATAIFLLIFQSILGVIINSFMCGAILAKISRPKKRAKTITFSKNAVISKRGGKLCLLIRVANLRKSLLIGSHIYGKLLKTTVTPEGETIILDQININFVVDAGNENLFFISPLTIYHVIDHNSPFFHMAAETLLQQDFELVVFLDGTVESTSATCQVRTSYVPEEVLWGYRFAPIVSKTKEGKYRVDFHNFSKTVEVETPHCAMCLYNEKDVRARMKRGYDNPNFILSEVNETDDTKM
Rad51 HR inh: human RAD51 strand exchange inhibitors, primary screen, biochemical, fluorescence; hRad51 DNA strand exchange, fluorescence dequenching; 0.085% of 200,000 active; DNA repair protein RAD51 homolog 1 (Homo sapiens), Q06609; inhibition, % at 10 µM;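 active = inhibition above 40% at the single screening dose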;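 also: 0% = DMSO control wells and 100% = blanks with heterologous ssDNA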
Target sequence (Q06609 whole entry, looked up): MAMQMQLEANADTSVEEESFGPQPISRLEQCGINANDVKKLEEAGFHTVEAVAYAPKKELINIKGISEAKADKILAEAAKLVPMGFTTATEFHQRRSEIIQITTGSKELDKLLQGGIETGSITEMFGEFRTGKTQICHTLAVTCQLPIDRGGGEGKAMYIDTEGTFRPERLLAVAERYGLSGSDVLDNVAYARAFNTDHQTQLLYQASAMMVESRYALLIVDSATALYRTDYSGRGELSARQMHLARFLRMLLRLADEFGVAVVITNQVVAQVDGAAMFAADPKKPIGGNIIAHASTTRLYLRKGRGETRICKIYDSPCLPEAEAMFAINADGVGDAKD
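Test system: preformed human Rad51 ssDNA filaments. Compound dosing: single dose, 10 µM final compound. Incubation: filaments 15 min 37 °C, then compound 30 min. Technique: FRET fluorescence dequenching, excitation 485 nm, emission 520 nm. Read-out basis: percent inhibition from fluorescence, normalised to plate control and blank means. Benchmarks: plate controls and plate blanks.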
KCC2 secondary: KCC2 modulators in sodium-free buffer, confirmation, cell-based, HEK293 KCC2, thallium flux, secondary assay; shares compounds with KCC2 mod; FluoZin2 fluorescence; active compounds read high; normalised thallium flux (F/F0 slope) at 10 µM; 15% of 3,700 active;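 active = thallium flux slope above the same plate's solvent-only control mean plus 3 SD; inconclusive = the two replicate wells disagree; inactive = no significant difference from solvent-only control wells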
KCC2 bumet counter: thallium flux persisting under bumetanide in KCC2 cells, confirmation, counter-screen for KCC2 modulator project, cell-based, HEK293 KCC2, FluoZin2, secondary assay 3 | AID 1714, 2009 | HEK293-KCC2 + bumetanide/ouabain; active compounds read high | shares compounds with KCC2 mod | normalized thallium flux at 10 µM | 49% of 3,700 active;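 active = thallium entry rate above the same plate's blocked-transporter control wells by more than 3 SD; inconclusive = the two repeat wells disagree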;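 also: raw slope of fluorescence over initial fluorescence between 10 and 20 s after thallium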
KCC2 secondary2: KCC2 modulators without ouabain present, confirmation, cell-based, HEK293 KCC2, thallium flux, FluoZin2, secondary assay 2; 23% of 3,700 active; thallium flux FluoZin2 fluorescence; actives lie on both sides; F/F0 rise rate, 10–20 s post-thallium; shares compounds with KCC2 mod; normalized thallium flux at 10 µM; AID 1715, 2009;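 active = thallium flux slope more than 3 SD above or below the plate's solvent-only control mean, mostly below; inconclusive = the two repeat wells disagreed; inactive = no significant shift from solvent-only controls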;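 also: raw slope with 0.1% DMSO as baseline and bumetanide as block control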
HEK counter1: thallium flux modulation in parental HEK cells, confirmation, counter-screen for KCC2 modulator project, cell-based, counterscreen 1; shares compounds with KCC2 mod; HEK293 parental cells, thallium flux FluoZin2, ouabain; baseline-ratio fluorescence slope, 10–20 s after thallium; thallium flux rate (normalised fluorescence) at 10 µM; 46% of 3,700 active; AID 1716, 2009;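 active = thallium flux rate significantly above the same plate's solvent-only control wells, beyond their mean plus 3 SD; inconclusive = the two replicate wells gave conflicting results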
KCC2 ouabain: KCC2 inhibitors and activators, ouabain retest, confirmation, HEK-KCC2 cells | 48% of 3,700 active | raw Tl+ flux slope (below DMSO = inhibition, above = activation) at 10 µM | HEK293-KCC2, thallium flux FluoZin2 fluorescence; bidirectional: low = inhibitor, high = activator | shares compounds with KCC2 mod;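 active = thallium flux slope beyond 3 SD from same-plate DMSO control mean in most replicates, usually higher, sometimes lower; inconclusive = repeat tests gave conflicting results; inactive = no significant difference from controls in most replicates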;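 also: slope of initial-normalized fluorescence between seconds 10 and 20 after thallium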
HEK counter2: native HEK Tl+ uptake effects, second counter-screen – HEK cells, counterscreen 2, counter-screen for KCC2 modulator project, confirmation | shares compounds with KCC2 mod | HEK293 parental, thallium flux FluoZin-2 fluorescence slope | thallium flux slope at 10 µM | 33% of 3,700 active;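 active = thallium flux slope above the same plate's solvent-control mean plus 3 SD in both duplicate wells; inconclusive = duplicate wells that disagreed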;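 also: run without ouabain in cells lacking the KCC2 cotransporter; slope of fluorescence scaled to its starting value between 10 and 20 s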
Active calls of the source: *; ? = inconclusive; nt = no result given. Hits are enriched below; roughly 3% of the tested compounds scored in any of these assays.

SMILES	KCC2 mod	PKD1 kinase inh	ROMK mod	Rad51 HR inh	KCC2 secondary	KCC2 bumet counter	KCC2 secondary2	HEK counter1	KCC2 ouabain	HEK counter2
COc1ccc(-c2nc(-c3ccccc3)c(-c3cccs3)[nH]2)cc1OC	-5.4*	-7	-0.16	-53	0.0094	0.0073	0.032	0.0043	0.018	0.011
O=C(OCc1cccc(F)c1)c1ccc2c(=O)n3c(nc2c1)CCC3	-1.5	nt	nt	20	nt	nt	nt	nt	nt	nt
Cc1cccc(-c2n[nH]c(=S)n2/N=C/c2ccc(C)s2)c1	13*	6	2	-5	0.011	0.031*	0.033	0.016*	0.028	0.012*
CN(C)c1ccc(/C=N/NC(=O)CCc2nc3ccccc3[nH]2)cc1	-0.74	nt	nt	11	nt	nt	nt	nt	nt	nt
N#Cc1c2n(c3c(=S)nc[nH]c13)CCCCC2	5.2*	2	nt	-9	0.0065	0.014*	0.032	0.014*	?	0.014*
CSc1ccccc1NC(=O)c1cc(C(C)C)on1	nt	-5	-0.17	-5	0.0081	0.0042	0.028	0.0073	0.017	0.0099
CN(C)c1ccc(C(=O)c2ccc(O)cc2O)cc1	-3.6*	5	2.4	11	0.0076	0.0059	0.034	0.0075	?	0.011
CN(CC(=O)NCCc1ccccc1)S(=O)(=O)c1cccc2nsnc12	-0.7	7	0.87	nt	nt	nt	nt	nt	nt	nt
O=S(=O)(Nc1cccc2ncccc12)c1cccs1	29*	2	nt	3	0.025*	0.069*	0.037*	0.027*	0.048*	0.019*
CCn1c(SCC(=O)N2CCN(c3ccccc3)CC2)nc2c(c1=O)SC(C)C2 (stereo not given)	-3.1*	-15	nt	-1	0.0049	0.0041	?	0.0051*	0.014*	0.0084*
CC1=NN(c2nc(-c3ccc(C)cc3)cs2)C(=O)C1N=Nc1ccccc1O (stereo not given)	-0.64	-4	0.72	-1	nt	nt	nt	nt	nt	nt
Cc1c(Cl)cccc1-n1c(SCC(=O)NCc2cccs2)nnc1-c1ccncc1	-1.2	-7	nt	-4	0.0099	0.0057	0.036	0.0097*	0.02	0.011
Nc1ccc(Br)c2c1C(=O)c1ccccc1C2=O	-3.8*	9	nt	-1	?	?	0.032	?	0.018	0.011
O=C(COC(=O)c1ccccc1O)Nc1cccnc1Cl	1.9	-6	nt	2	nt	nt	nt	nt	nt	nt
CCn1c2ccccc2c2nnc(NN)nc21	1.3	-11	0.51	6	nt	nt	nt	nt	nt	nt
Cc1ccc(/C=C2\SC(=S)N(c3cccnc3)C2=O)o1	0.2	nt	nt	-6	nt	nt	nt	nt	nt	nt
Cc1ccc(OC/C(O)=C(\C#N)c2nc3ccccc3s2)cc1	-4.3*	-8	0.79	-3	0.015	0.0068*	0.022*	?	0.012*	0.011
C/C(=N\NC(=S)NCc1ccccc1)c1ccc(C)o1	5.4*	4	1.4	-12	0.0061	0.015*	0.029	0.012*	?	0.011
Cc1cc(Cl)ccc1OCC(=O)NNC(=O)c1cnccn1	9.5*	-11	0.089	13	0.006	0.015*	0.031	0.015*	?	0.013*
CCCOc1ccc(NC2=CC(=O)CC(C)(C)C2)cc1	nt	13	0.68	-2	0.0062	0.0051	0.03	0.0077	0.018	0.011
N#CCCCSc1ncccc1-c1nc2ccccc2[nH]1	0.44	-9	-0.03	nt	0.0079	0.0061	0.027	0.0066	0.02	0.0086
O=C1c2cccc3c([N+](=O)[O-])ccc(c23)C(=O)N1CCc1ccccn1	-0.39	nt	0.0051	-7	nt	nt	nt	nt	nt	nt
CN(C)C(=S)NC(=O)c1cccc(Cl)c1	21*	5	0.96	5	0.0071	0.037*	0.033	0.025*	0.036*	0.022*
COc1ccc(C2=CC(=O)N(Nc3ccccc3)C2=O)cc1	0.43	-2	-2	-3	nt	nt	nt	nt	nt	nt
O=C(CC(NC(=O)C(F)(F)F)c1ccccc1)Nc1nnc(CCc2ccccc2)s1 (stereo not given)	0.3	2	nt	7	nt	nt	nt	nt	nt	nt
SMILES	KCC2 mod	PKD1 kinase inh	ROMK mod	Rad51 HR inh	KCC2 secondary	KCC2 bumet counter	KCC2 secondary2	HEK counter1	KCC2 ouabain	HEK counter2
O=C(Nc1ccc(F)cc1)c1ccc(CSc2ccccc2)o1	-3.4*	-3	nt	-2	0.0079	0.0071	0.034	0.0038	0.015*	0.011
CCOc1ccccc1NC(=O)CCCn1cc([N+](=O)[O-])cn1	-0.79	4	0.64	6	nt	nt	nt	nt	nt	nt
CC(C)n1c(=O)[nH]c2ccccc21	0.11	0	nt	1	nt	nt	nt	nt	nt	nt
COC1=C/C(=C/c2c(N)n3cc(C)sc3nc2=O)C=CC1=O	-6.6*	19	-2.7	nt	0.0038*	-0.0015*	0.017*	0.0028*	0.008*	0.006*
Cc1cccc(OCC(=O)N/N=C/CC(C)c2ccccc2)c1C (stereo not given)	-4.5*	3	-0.93	5	0.0089	0.0054	0.031	0.0074	?	0.011
COC(=O)c1c(NC(=S)Nc2ccccc2Cl)sc(C)c1C	6.3*	-13	nt	-2	0.013*	0.022*	0.03	0.014*	?	0.012*
Nc1ncnc(Oc2cccc3cccnc23)c1[N+](=O)[O-]	0.16	1	1.1	nt	nt	nt	nt	nt	nt	nt
COc1ccc(-c2nc(-c3cccs3)c(-c3cccs3)[nH]2)cc1OC	-0.72	-2	-1.8	-4	nt	nt	nt	nt	nt	nt
CCOC(=O)c1cc2c(ccn2-c2ccc(F)cc2)n1CC(=O)NC(C)(C)C	-5.6*	-1	0.016	4	0.0065	0.0049	0.024*	0.0077	0.017*	0.012
O=C1C=C(O)C(n2cncn2)C(c2ccc3c(c2)OCO3)C1 (stereo not given)	0.085	-2	-0.34	-4	nt	nt	nt	nt	nt	nt
